Measurements taken from ChEMBL document CHEMBL1122337, “Syntheses of iron bis(pyridoxal isonicotinoylhydrazone)s and the in vivo iron-removal properties of some pyridoxal derivatives” (J Med Chem, 1983).

Columns and labels:
Format in all cases: ADME, organism-based
[1] = test system: Rattus norvegicus; assay: % distribution of the radioiron in rat liver followed by intravenous injection of chelating agent; conditions: in vivo
[2] = test system: Rattus norvegicus; assay: % distribution of the radioiron in blood of rat followed by intravenous injection of chelating agent; conditions: in vivo
[3] = species: Rattus norvegicus; assay: […] determined in faces of rat followed by […] of chelating agent; conditions: in vivo, iv
Outline: (§1)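 Normal rats. Storage iron was labelled with [⁵⁹Fe]ferritin, given im as 1 mL in sterile normal saline (0.2–0.4 μCi ⁵⁹Fe/mL, 40 μg ferritin iron). The ferritin was prepared in vivo from [⁵⁹Fe]citrate in iron-dextran-loaded rats. Chelator was given separately afterwards, 40 mg im as aqueous solution. Blood, liver, spleen and kidney were gamma-counted. Stool and urine were collected separately in metabolic cages. Results are percent of injected ⁵⁹Fe.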

[4] = species: Rattus norvegicus; assay: […] determined in urine of rat followed by […] of chelating agent; conditions: in vivo, iv; outline: as §1
[5] = test system: Rattus norvegicus; assay: % distribution of the radioiron in rat kidney followed by intravenous injection of chelating agent; conditions: in vivo
[6] = test system: Rattus norvegicus; assay: % distribution of the radioiron in rat spleen followed by intravenous injection of chelating agent; conditions: in vivo
[7] = test system: Rattus norvegicus; assay: % excretion of radioiron determined in feces of rat followed by intravenous injection of transferrin pre-incubated with 10 mg of chelating agent; conditions: in vivo
Outline: (§2)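 Normal rats. Fresh rat plasma was labelled with ⁵⁹FeCl₃ plus excess citrate (citrate:Fe >50:1; final 0.5 μCi ⁵⁹Fe/mL). It was preincubated with 10 mg chelating agent and 1 mL was injected iv. Blood (1 mL), weighed liver portions, and whole spleen and kidney were counted in a well-type gamma counter. Feces and urine were collected separately in metabolic cages. Results are percent of injected ⁵⁹Fe ± SD.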

[8] = test system: Rattus norvegicus; assay: % distribution of the radioiron in rat kidney followed by intravenous injection of transferrin pre-incubated with 10 mg of chelating agent; conditions: in vivo; outline: as §2
[9] = test system: Rattus norvegicus; assay: % distribution of the radioiron in rat spleen followed by intravenous injection of transferrin pre-incubated with 10 mg of chelating agent; conditions: in vivo; outline: as §2
[10] = test system: Rattus norvegicus; assay: % distribution of the radioiron in rat liver followed by intravenous injection of transferrin preincubated with 10 mg of chelating agent; conditions: in vivo; outline: as §2
[11] = test system: Rattus norvegicus; assay: % distribution of the radioiron in blood of rats followed by intravenous injection of transferrin pre-incubated with 10 mg of chelating agent; conditions: in vivo; outline: as §2
[12] = test system: Rattus norvegicus; assay: % excretion of radioiron determined in urine of rat followed by intravenous injection of transferrin preincubated with 10 mg of chelating agent; conditions: in vivo; outline: as §2

Row | Distribution [1] [%] | Distribution [2] [%] | Distribution [3] [%] | Distribution [4] [%] | Distribution [5] [%] | Distribution [6] [%] | Distribution [7] [%] | Distribution [8] [%] | Distribution [9] [%] | Distribution [10] [%] | Distribution [11] [%] | Distribution [12] [%] | Structure (SMILES)
1 | 82.4 | 12.3 | 4.1 | 0.09 | 0.3 | 1 | – | – | – | – | – | – | Cc1ncc(CO)c(/C=N/NC(N)=O)c1O
2 | – | – | – | – | – | – | 10.4 | 0.8 | 0.6 | 15.7 | 31.7 | 0.8 | CC(=O)OCc1cnc(C)c(O)c1/C=N\NC(=O)c1ccncc1
3 | 66.7 | 19.6 | 8.2 | 0.04 | 0.5 | 0.6 | – | – | – | – | – | – | Cc1ncc(CO)c(/C=N/Nc2nc(-c3ccccc3)cs2)c1O
4 | 60.2 | 19.1 | 6.5 | 0.01 | 0.4 | 0.8 | – | – | – | – | – | – | Cc1csc(N/N=C/c2c(CO)cnc(C)c2O)n1
5 | 63.8 | 19 | 8.6 | 0.03 | 0.4 | 0.7 | – | – | – | – | – | – | CCOC(=O)N/N=C/c1c(CO)cnc(C)c1O
6 | 63.2 | 19.4 | 7.3 | 0.08 | 0.4 | 0.55 | – | – | – | – | – | – | Cc1ncc(CO)c(/C=N/NC(=O)OC(C)(C)C)c1O
7 | – | – | – | – | – | – | 6 | 1 | 0.9 | 16.2 | 39.6 | 0.3 | Cc1ncc(CO)c(/C=N/NC(=O)c2cccnc2)c1O
8 | – | – | – | – | – | – | 3.3 | 0.8 | 0.6 | 14.7 | 27 | 0.02 | COc1ccc(COC(=O)N/N=C/c2c(CO)cnc(C)c2O)cc1
9 | – | – | – | – | – | – | 6.8 | 1 | 0.6 | 12.6 | 27.9 | 0.4 | Cc1ncc(CO)c(/C=N/NC(=O)c2ccnc3ccccc23)c1O
10 | 71.3 | 1.8 | 15.5 | 0.08 | 0.3 | 0.4 | 18.7 | 0.6 | 0.2 | 3 | 7.4 | 62.9 | CC(=O)N(O)CCCCCNC(=O)CCC(=O)N(O)CCCCCNC(=O)CCC(=O)N(O)CCCCCN [DEFEROXAMINE]
11 | 78.7 | 2.3 | 12 | 0.05 | 0.3 | 0.5 | 32.8 | 0.6 | 0.4 | 9.6 | 32 | 4.3 | Cc1ncc(CO)c(/C=N/NC(=O)c2ccncc2)c1O [PYRIDOXAL ISONICOTINOYL HYDRAZONE]
